High-throughput results: PubChem BioAssay, The Scripps Research Institute Molecular Screening Center
TAAR1 agonist – human TAAR1 agonists, primary screen, Fluo-8 calcium fluorescence, CHO RD-HGA16 cells; AID 624467, 2012; actives 0.99% (n = 360,000); vehicle wells 0%, saturating PEA agonist 100%; activation, % at 3 µM; Trace amine-associated receptor 1 (Homo sapiens), Q96RJ0;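 active = activation above the mean activation of all test compounds in the run plus 3 SD, cut at about 38% in these data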
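Benchmarks: low control DMSO, high control PEA (EC100); System: CHO RD-HGA16 cells carrying human TAAR1 plus Gα16; Detection: Fluo-8 fluorescence, 5 s baseline then 140 s kinetic read; Schedule: 17-24 h plating, Fluo-8 75 min 37 °C, 30 min RT; Read-out basis: % activation from peak over basal fluorescence ratio, DMSO-to-PEA scaled.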
OX1R antag-1 – OX1R (HCRTR1) antagonists, primary screen, fluorescence, CHO/OX1R cells, Fluo-8 calcium, orexin A. inhibition, % at 5 µM. actives 0.43% (n = 330,000). AID 434989, 2010. Fluo-8 calcium fluorescence;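 active = inhibition above its plate's threshold, mean inhibition of all tested compounds on the plate plus 3 SD, cut at about 37% in these data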
Target sequence (O43613 whole entry, looked up): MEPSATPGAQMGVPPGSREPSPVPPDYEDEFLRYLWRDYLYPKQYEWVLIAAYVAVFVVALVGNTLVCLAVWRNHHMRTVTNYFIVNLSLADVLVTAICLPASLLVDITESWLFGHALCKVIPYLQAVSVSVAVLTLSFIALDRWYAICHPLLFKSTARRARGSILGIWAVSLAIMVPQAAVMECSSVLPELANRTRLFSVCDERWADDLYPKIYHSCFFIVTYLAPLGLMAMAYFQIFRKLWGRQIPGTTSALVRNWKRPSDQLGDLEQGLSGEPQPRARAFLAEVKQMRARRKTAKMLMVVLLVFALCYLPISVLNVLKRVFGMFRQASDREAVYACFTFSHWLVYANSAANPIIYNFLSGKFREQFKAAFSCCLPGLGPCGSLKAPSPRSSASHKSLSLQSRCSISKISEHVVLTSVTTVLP
TAAR1 antagonist – human TAAR1 antagonists, primary screen, Fluo-8 calcium fluorescence, CHO RD-HGA16 cells. Trace amine-associated receptor 1 (Homo sapiens), Q96RJ0. antagonist. inhibition, % at 3 µM. actives 1.5% (n = 360,000). AID 624466, 2012;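 active = inhibition above a per-plate cutoff, the mean inhibition of test compounds on that plate plus 3 SD, cut at about 49% in these data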
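test system = CHO RD-HGA16 cells bearing hTAAR1 | replication = singlicate | controls = DMSO-only wells and EC80 β-PEA-stimulated wells | reagent = EC80 β-phenethylamine stimulus | read-out basis = percent inhibition of PEA-evoked calcium signal, max/basal emission ratio | schedule = seeding 17-24 h prior, 75-min 37 °C, 30-min RT dye loading | signal = kinetic Fluo-8 calcium fluorescence measurement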
CHO parental Ca – ATP-evoked calcium signal inhibitors, parental CHO, primary screen, counter-screen for OX1R antagonist project, cell-based, fluorescence, Fluo-8 calcium dye; parental CHO-K1, ATP-induced calcium, Fluo-8 fluorescence; inhibition, % at 5.6 µM; actives 0.63% (n = 330,000); AID 463079, 2010;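 active = inhibition above that plate's mean sample inhibition plus 3 SD, cut at about 26% in these data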
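Material – parental CHO cells · Reagent – ATP stimulus · Compound – single nominal dose of 5.6 µM per compound · Detection – Fluo-8 fluorescence · Read-out basis – percent inhibition of calcium signal · Controls – ATP-challenged DMSO wells low, unchallenged DMSO wells high · Repeats – no replicates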
GPR7 antag – GPR7 receptor antagonists, primary screen, cell-based, fluorescence, single concentration. Neuropeptides B/W receptor type 1 (Homo sapiens), P48145. GPR7-expressing cells, fluorescence antagonist assay. inhibition, % at 4.4 µM. actives 1.1% (n = 290,000); in the data active = inhibition above about 16%, passing the limit was not always enough;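 also: cells stimulated with the agonist NPW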
OX1R antag-2 – antagonists of human orexin 1 receptor (OX1R); actives 1.8% (n = 330,000); AID 485270, 2010; inhibition, % at 6.6 µM; OX1R-expressing cells, FRET antagonist read-out; in the data active = inhibition mostly above about 38%, no sharp cut-off; inactive = mostly below about 40%
GPR7 antag conf – GPR7 receptor antagonists, confirmation, cell-based, fluorescence, single concentration. shares compounds with GPR7 antag. GPR7-expressing cells, calcium fluorescence antagonist mode. inhibition, % at 4.4 µM. actives 52% (n = 2,400). AID 1952, 2009; in the data active = inhibition above about 24%;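 also: stimulated with the GPR7 agonist NPW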
MCHR1 antagonist – MCHR1 antagonists in cells, counter-screen for GPR7 antagonist project, cell-based, fluorescence, human | AID 2148, 2009 | actives 62% (n = 2,400) | MCHR1-expressing cells, fluorescence antagonist assay | shares compounds with GPR7 antag | inhibition, % at 4.4 µM; in the data active = inhibition above about 22%
Large screens that a line does not name were inactive (follow-up assays come after a bar, where shown); ! = repeats disagree. Only some compounds are listed: those with a hit (about 4.5% of all), similar ones and a draw of the others.

Cn1ccnc1C1CCCCN1Cc1nc(-c2ccc(Cl)cc2)no1 (configuration not stated)	GPR7 antag 26 | GPR7 antag conf 34 | MCHR1 antagonist 22
CN(C)S(=O)(=O)n1cc(/C=C(\NC(=O)c2ccccc2Cl)C(=O)N2CCCC2)c2ccccc21	GPR7 antag 31 | GPR7 antag conf inactive | MCHR1 antagonist 34
CCC(NCc1cccnc1)c1ccc(OC)c(OC)c1 (configuration not stated)	none (no result: OX1R antag-1, CHO parental Ca, GPR7 antag, OX1R antag-2)
CCCCOc1ccc(-c2cn3ccccc3n2)cc1[N+](=O)[O-]	none
COC(=O)c1ccc(N)cc1O	none
Cn1c(=O)c(=O)n(C)c2cc([N+](=O)[O-])c(N3CCOCC3)cc21	none
O=C(OC1CCN(c2ccc([N+](=O)[O-])cc2)CC1)c1ccccc1	GPR7 antag 29 | GPR7 antag conf 47 | MCHR1 antagonist 68
CC(=O)c1c(C)[nH]c(C(=O)OCC(=O)N2CCN(c3ccccc3)CC2)c1C	none (no result: OX1R antag-1, CHO parental Ca, GPR7 antag, OX1R antag-2)
COc1ccccc1CC(=O)N1CCN(c2ccc([N+](=O)[O-])cc2)CC1	GPR7 antag 25 | GPR7 antag conf inactive | MCHR1 antagonist 36
Cc1nn(-c2ccc(F)cc2)c(Cl)c1/C=C(\CC(=O)O)c1nc2ccccc2s1	GPR7 antag 31 | GPR7 antag conf inactive | MCHR1 antagonist inactive
COc1ccc(NC(=O)c2cccc(NC(=O)c3ccccc3)c2)c(OC)c1	none
CC(=O)[C@@]1(O)[C@H](C)CC2C3CC=C4CC(OP(=O)(O)O)CC[C@]4(C)C3CC[C@@]21C (some centres not stated)	GPR7 antag 28 | GPR7 antag conf inactive | MCHR1 antagonist inactive
CN1C2CCC1/C(=C\c1ccccc1F)C(=O)/C2=C/c1ccccc1F	GPR7 antag 28 | GPR7 antag conf inactive | MCHR1 antagonist 34
O=C(C/C=N\OCc1ccc([N+](=O)[O-])cc1)Nc1ccc(Cl)cc1	GPR7 antag 25 | GPR7 antag conf 31 | MCHR1 antagonist 40
C=CCN=C1NC(c2ccc(Cl)cc2)C(C(=O)OC)=C(C)N1C (configuration not stated)	none (no result: OX1R antag-1, CHO parental Ca, GPR7 antag, OX1R antag-2)
CCOc1ccc(-n2c(-c3ccccc3)c[n+]3c2CCCCC3)cc1	GPR7 antag 29 | GPR7 antag conf 47 | MCHR1 antagonist 45
O=C(c1ccccc1F)N1CCN(c2cccc(C(F)(F)F)c2)CC1	GPR7 antag 23 | GPR7 antag conf inactive | MCHR1 antagonist inactive
CCOC(=O)C1(C)CCCN1C(=O)c1ccc(F)c(Cl)c1 (configuration not stated)	none (no result: OX1R antag-1, CHO parental Ca, GPR7 antag, OX1R antag-2)
Cn1nc(C(=O)NCc2ccc(F)cc2)c2ccccc2c1=O	none
O=C(/C=C/c1ccc(Cl)cc1)c1cccnc1	GPR7 antag 29 | GPR7 antag conf 51 | MCHR1 antagonist 78
C[C@@H]1CN([C@H](C)CO)S(=O)(=O)c2ccc(Br)cc2O[C@@H]1CN(C)C(=O)NC1CCCC1	none (no result: OX1R antag-1, CHO parental Ca, GPR7 antag, OX1R antag-2)
COc1cc(NS(=O)(=O)c2c(C)[nH]c(C)c2C(=O)N2CCCCC2)cc(OC)c1OC	none
OC[C@@H]1CN(Cc2ccc(Cl)cc2)C[C@H](n2cnc3c(NC4CC4)ncnc32)O1	none (no result: OX1R antag-1, CHO parental Ca, GPR7 antag, OX1R antag-2)
CC(C(=O)Nc1ccccn1)(c1ccccc1)c1ccccc1	none (no result: OX1R antag-1, CHO parental Ca, OX1R antag-2)
O=[N+]([O-])c1ccc(N2CCN(C(=S)NCc3ccc(Cl)cc3)CC2)cc1	OX1R antag-1 51, CHO parental Ca 84, GPR7 antag 51 | GPR7 antag conf 81 | MCHR1 antagonist 87
